Test results published in article PMC8317130 (Journal of medicinal chemistry, 2020).
Converted amounts (≈) assume the structure as drawn. “Also recorded” adds a separate entry of the source. Read-outs that look alike come from different tables or passages of the source.

Experiments:
Aqueous solubility = type: physicochemical; settings: for solubility at 24 h: PBS buffer, pH 7.4
Caco-2 [1] = test: Bi-directional Caco-2 permeability; type: in vitro ADME, human
How it was run: (§1)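 Bidirectional (A→B and B→A) transport across Caco-2 monolayers, run by a contract lab. Donor/receiver pH 6.5/7.4. Concentrations measured as chromatographic peak areas. Papp (10^-6 cm/s) derived from end-point receiver concentration, incubation time, monolayer area and mid-point donor concentration. Recovery (%) = donor plus receiver amounts at end, relative to donor amount at time zero.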

panel of VRE isolates = test: MIC50/MIC90 over panel of eleven VRE clinical isolates; type: cell-based, E. faecium, E. faecalis; settings: Enterococcus
[2] = In vivo pharmacokinetics, oral gavage; parameters: species or system mice; settings: male, ICR, mouse, plasma, 10 mg/kg
E. faecium ATCC 700221 = test: Time-kill assay; type: cell-based; settings: 5× MIC, 24 hours, 37 °C
E. faecium HM-965 = test: MIC, broth microdilution; type: cell-based
How it was run: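 MIC by CLSI broth microdilution against E. faecium HM-965. Cells grown overnight on trypticase soy agar at 37 °C, set to 0.5 McFarland, and diluted in TSB to about 5 × 10^5 CFU/mL. Compounds from 10 mg/mL DMSO stocks serially diluted in plates.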

Caco-2 [3] = settings: cited from earlier work
plasma protein = settings: cited from earlier work
VRE strains = test: MIC in ambient air versus 5% CO2 on representative enterococcal strains; type: cell-based, Enterococcus; settings: five representative enterococcal strains
How it was run: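 CLSI broth microdilution. Enterococci grown overnight on trypticase soy agar at 37 °C, adjusted to 0.5 McFarland, then diluted in TSB to about 5 × 10^5 CFU/mL. Compounds from 10 mg/mL DMSO stocks serially diluted.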

[4] = Bi-directional Caco-2 permeability; type: in vitro ADME, human; settings: human, Caco-2
How it was run: as §1

NS(=O)(=O)c1nnc(NC(=O)CCC2CCCCC2)s1 [Compound 22, 3-Cyclohexyl-N-(5-sulfamoyl-1,3,4-thiadiazol-2-yl)propanamide]
maximum solubility relative to MIC against E. faecium HM-965 (Aqueous solubility): approximately 1500 fold | solubility at 24 h (Aqueous solubility): 10.4 µg/mL (≈ 32.7 µM) | net transport (A➔B) (Caco-2 [1]; Caco-2, pH 6.5/7.4): 0.46 | MIC90 (panel of VRE isolates; read-out: MIC90 converted to molar cellular potency): 0.0942 µM | concentration at 1440 min [2]: 0 ng/mL | bacteriostatic or bactericidal activity (E. faecium ATCC 700221): bacteriostatic

CC(=O)Nc1ccc(S(N)(=O)=O)cc1 [Compound 35, N-(4-sulfamoylphenyl)acetamide]
anti-VRE activity (in words) (E. faecium HM-965): complete loss of activity

CC(=O)Nc1nnc(S(N)(=O)=O)s1 [AZM, N-(5-sulfamoyl-1,3,4-thiadiazol-2-yl)acetamide]
Papp A → B (Caco-2 [3]; Caco-2, pH 6): 0.19^f 10^−6 cm/sec | Papp B → A (Caco-2 [3]; Caco-2, pH 6): 0.77^f 10^−6 cm/sec | apparent permeability coefficient, Papp, low-permeable drug class (Caco-2 [3]; Caco-2): < 5e+12 ×10⁻⁶ cm/s | net transport (A➔B) with P-gp inhibitors (Caco-2 [3]; Caco-2): up to 1.92 | net transport (A➔B) (Caco-2 [3]): 0.24 | plasma protein binding (plasma protein): over 90% | bacteriostatic or bactericidal activity (E. faecium ATCC 700221): bacteriostatic | activity against VRE strains in presence of 5% CO2 (VRE strains): inactive

NS(=O)(=O)c1nnc(NC(=O)CC2CCCCC2)s1 [Compound 20, 2-Cyclohexyl-N-(5-sulfamoyl-1,3,4-thiadiazol-2-yl)acetamide]
activity against VRE strains in presence of 5% CO2 (VRE strains): inactive

NS(=O)(=O)c1nnc(NC(=O)CN2CCOCC2)s1 [Compound 26, 2-(Morpholin-1-yl)-N-(5-sulfamoyl-1,3,4-thiadiazol-2-yl)acetamide]
maximum solubility relative to MIC against E. faecium HM-965 (Aqueous solubility): approximately 40 fold | solubility at 24 h (Aqueous solubility): 39 µg/mL (≈ 127 µM) | recovery [4]: 83% | concentration of molecule in the receiver chambers (Caco-2 [1]; Caco-2 permeability assay): below the limit of detection | bacteriostatic or bactericidal activity (E. faecium ATCC 700221): bacteriostatic

NS(=O)(=O)c1nnc(NCC2CCCCC2)s1 [Compound 30, 5-((cyclohexylmethyl)amino)-1,3,4-thiadiazole-2-sulfonamide]
anti-VRE activity (in words) (E. faecium HM-965): inactive against VRE

CN[C@H](CC(C)C)C(=O)N[C@H]1C(=O)N[C@@H](CC(N)=O)C(=O)N[C@H]2C(=O)N[C@H]3C(=O)N[C@H](C(=O)N[C@H](C(=O)O)c4cc(O)cc(O)c4-c4cc3ccc4O)[C@H](O)c3ccc(c(Cl)c3)Oc3cc2cc(c3O[C@@H]2O[C@H](CO)[C@@H](O)[C@H](O)[C@H]2O[C@H]2C[C@](C)(N)[C@H](O)[C@H](C)O2)Oc2ccc(cc2Cl)[C@H]1O [vancomycin, reference compound]
MIC90 (panel of VRE isolates): > 64 µg/mL

CC(=O)NC[C@H]1CN(c2ccc(N3CCOCC3)c(F)c2)C(=O)O1 [linezolid, reference compound]
bacteriostatic or bactericidal activity (E. faecium ATCC 700221): bacteriostatic

CC(=O)Nc1nnc(S(C)(=O)=O)s1 [Compound 33, N-(5-(Methylsulfonyl)-1,3,4-thiadiazol-2-yl)acetamide]
anti-VRE activity (in words) (E. faecium HM-965): abolished the anti-VRE activity; also recorded: inactive against VRE strains; also recorded: complete loss of activity

CC(=O)Nc1ncc(S(N)(=O)=O)s1 [Compound 34, N-(5-sulfamoylthiazol-2-yl)acetamide]
anti-VRE activity (in words) (E. faecium HM-965): abrogated activity against VRE; also recorded: complete loss of anti-VRE activity
